Assay results reported in ChEMBL document CHEMBL3259640 (J Med Chem, 2014).
The source made the active and inactive calls. No cut-off for these calls is given here.

How the values were obtained:
[1] = biological target: Receptor-type tyrosine-protein kinase FLT3 (Homo sapiens, UniProt P36888); experiment: Inhibition of FLT3 (unknown origin) assessed as [33P] incorporation in substrate by TopCount microplate scintillation counting analysis
[2] = Oral bioavailability in Sprague-Dawley rat at 20 mg/kg compound formulated with 1% methylcellulose in water by LC-MS/MS analysis; assay type: ADME, organism-based; conditions: in vivo
Outline: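 Male Sprague–Dawley rats, n = 3. Blood drawn by preimplanted catheter over 24 h; plasma separated at 4 °C and deproteinated with acetonitrile. Drug measured by LC–MS/MS; parameters obtained by noncompartmental analysis.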

MDA-MB-468 [3] = experiment: Induction of mitotic abnormalities in human MDA-MB-468 cells assessed as proportion of cells displaying multipolar spindles at 100 nM after 48 hrs by immunofluorescent staining based microscopy (reference value: […]); assay type: functional
[4] = biological target: Mast/stem cell growth factor receptor Kit (Homo sapiens, UniProt P10721); experiment: Inhibition of Kit (unknown origin) assessed as [33P] incorporation in substrate by TopCount microplate scintillation counting analysis
[5] = biological target: Vascular endothelial growth factor receptor 2 (Homo sapiens, UniProt P35968); experiment: Inhibition of VEGFR2 (unknown origin) assessed as [33P] incorporation in substrate by TopCount microplate scintillation counting analysis
[6] = biological target: Serine/threonine-protein kinase B-raf (Homo sapiens, UniProt P15056); experiment: Inhibition of B-Raf (unknown origin) assessed as [33P] incorporation in substrate by TopCount microplate scintillation counting analysis
[7] = biological target: T1, Kinetochore protein NDC80 homolog (Homo sapiens) (UniProt O14777); experiment: Inhibition of Hec1/Nek2 interaction in human MDA-MB-468 cells assessed as induction of Nek2 degradation at 100 nM by western blot analysis in presence of 500 nM proteasome inhibition MG132; assay type: cell-based
T1 sequence (whole entry): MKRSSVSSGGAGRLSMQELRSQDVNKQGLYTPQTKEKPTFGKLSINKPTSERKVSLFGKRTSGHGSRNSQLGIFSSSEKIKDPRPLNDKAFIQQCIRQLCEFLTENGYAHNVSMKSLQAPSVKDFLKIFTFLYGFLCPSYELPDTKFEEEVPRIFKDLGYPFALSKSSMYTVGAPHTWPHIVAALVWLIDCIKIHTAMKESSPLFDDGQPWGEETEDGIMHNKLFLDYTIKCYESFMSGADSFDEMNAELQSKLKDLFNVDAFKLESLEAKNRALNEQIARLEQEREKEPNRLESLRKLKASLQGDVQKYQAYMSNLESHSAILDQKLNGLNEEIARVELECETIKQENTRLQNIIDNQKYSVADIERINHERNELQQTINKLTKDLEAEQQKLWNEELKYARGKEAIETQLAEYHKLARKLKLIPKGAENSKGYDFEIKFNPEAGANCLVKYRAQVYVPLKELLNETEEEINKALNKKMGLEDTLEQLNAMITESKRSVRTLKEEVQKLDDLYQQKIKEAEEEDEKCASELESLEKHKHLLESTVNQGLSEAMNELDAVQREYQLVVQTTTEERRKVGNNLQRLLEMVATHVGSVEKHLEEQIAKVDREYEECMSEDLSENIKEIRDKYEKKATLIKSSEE
Outline: (§1)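 MDA-MB-468 cells treated with compound at 100 nM, with or without MG132 at 500 nM. Lysates made in SDS sample buffer, run on SDS-PAGE and blotted to PVDF. Primary antibodies applied in 3% BSA-TBST, with HRP secondaries and enhanced chemiluminescence detection for Hec1 and Nek2.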

MDA-MB-468 [8] = experiment: Antiproliferative activity against human MDA-MB-468 cells assessed as cell viability after 96 hrs by CellTiter96 assay; assay type: functional, cell-based; conditions: MDA-MB-468, 96 h
[9] = Growth inhibition of human HAoSMC cells; assay type: cell-based
MDA-MB-231 [10] = experiment: Antitumor activity against human MDA-MB-231 cells xenografted in BALB/c nu/nu mouse assessed as tumor volume at 150 mg/kg, po bid for 28 days administered via gavage relative to control; assay type: functional
Outline: (§2)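 Female BALB/c nu/nu mice, 5–8 weeks old, implanted subcutaneously in the right flank with 1 × 10⁷ MDA-MB-231 cells in matrigel. Dosing began at about 100 mm³ mean tumour volume; 5 mice/group. Arms: vehicle (5% DMSO, 10% Cremophor in water) IV once daily, 20 mg/kg IV once daily, or 150 mg/kg PO twice daily, for 28 days. Caliper volumes and body weight every 2 days; T/C on day 28.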

K562 = experiment: Growth inhibition of human K562 cells; assay type: functional
COLO 205 = experiment: Growth inhibition of human COLO205 cells; assay type: functional
HeLa [11] = experiment: Induction of apoptosis in human HeLa cells assessed as increase in cleaved PARP level at 1 uM after 24 to 48 hrs by western blot analysis; assay type: functional, cell-based
Outline: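 HeLa cells given 1.0 μM compound, DMSO, or paclitaxel 100 nM for 24 and 48 h. Lysates made in SDS sample buffer, run on SDS-PAGE and transferred to PVDF. Blots probed for cleaved caspase-3, cleaved PARP, Bcl-2, Mcl-1 and XIAP, with actin as loading control, and detected by HRP-linked ECL.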

[12] = Oral bioavailability in Sprague-Dawley rat at 20 mg/kg compound formulated with 5% DMSO, 10% cremophor and 85% water by LC-MS/MS analysis; assay type: ADME, organism-based; conditions: in vivo
Aurora kinase A = Aurora kinase A (Homo sapiens, UniProt O14965); experiment: Inhibition of aurora A (unknown origin) assessed as [33P] incorporation in substrate by TopCount microplate scintillation counting analysis
MDA-MB-468 [13] = experiment: Induction of mitotic abnormalities in human MDA-MB-468 cells assessed as proportion of cells displaying chromosomal misalignment at 1000 nM after 48 hrs by immunofluorescent staining based microscopy (reference value: 21.4%); assay type: functional
MDA-MB-468 [14] = experiment: Induction of mitotic abnormalities in human MDA-MB-468 cells assessed as proportion of cells displaying chromosomal misalignment at 100 nM after 48 hrs by immunofluorescent staining based microscopy (reference value: 21.4%); assay type: functional
MDA-MB-231 [15] = experiment: Antitumor activity against human MDA-MB-231 cells xenografted in BALB/c nu/nu mouse assessed as tumor volume at 20 mg/kg, iv qd for 28 days relative to control; assay type: functional; outline: as §2
HeLa [16] = experiment: Antiproliferative activity against human HeLa cells assessed as cell viability after 96 hrs by CellTiter96 assay; assay type: functional, cell-based
[17] = biological target: T1, Kinetochore protein NDC80 homolog (Homo sapiens); experiment: Inhibition of Hec1/Nek2 interaction in human K562 cells assessed as reduction in coimmunoprecipitated Hec1 level at 100 nM after 16 hrs by co-immunoprecipitation assay; assay type: cell-based
[18] = biological target: T1, Kinetochore protein NDC80 homolog (Homo sapiens); experiment: Inhibition of Hec1/Nek2 interaction in human MDA-MB-468 cells assessed as induction of Nek2 degradation at 100 nM by western blot analysis; assay type: cell-based; outline: as §1
[19] = biological target: Epidermal growth factor receptor (Homo sapiens, UniProt P00533, T790M); experiment: Inhibition of EGFR T790M mutant (unknown origin) assessed as [33P] incorporation in substrate by TopCount microplate scintillation counting analysis; assay type: protein assay
[20] = biological target: Insulin-like growth factor 1 receptor (Homo sapiens, UniProt P08069); experiment: Inhibition of IGF-1R (unknown origin) assessed as [33P] incorporation in substrate by TopCount microplate scintillation counting analysis
Sequence of Insulin-like growth factor 1 receptor (P08069 31-736 limits assumed): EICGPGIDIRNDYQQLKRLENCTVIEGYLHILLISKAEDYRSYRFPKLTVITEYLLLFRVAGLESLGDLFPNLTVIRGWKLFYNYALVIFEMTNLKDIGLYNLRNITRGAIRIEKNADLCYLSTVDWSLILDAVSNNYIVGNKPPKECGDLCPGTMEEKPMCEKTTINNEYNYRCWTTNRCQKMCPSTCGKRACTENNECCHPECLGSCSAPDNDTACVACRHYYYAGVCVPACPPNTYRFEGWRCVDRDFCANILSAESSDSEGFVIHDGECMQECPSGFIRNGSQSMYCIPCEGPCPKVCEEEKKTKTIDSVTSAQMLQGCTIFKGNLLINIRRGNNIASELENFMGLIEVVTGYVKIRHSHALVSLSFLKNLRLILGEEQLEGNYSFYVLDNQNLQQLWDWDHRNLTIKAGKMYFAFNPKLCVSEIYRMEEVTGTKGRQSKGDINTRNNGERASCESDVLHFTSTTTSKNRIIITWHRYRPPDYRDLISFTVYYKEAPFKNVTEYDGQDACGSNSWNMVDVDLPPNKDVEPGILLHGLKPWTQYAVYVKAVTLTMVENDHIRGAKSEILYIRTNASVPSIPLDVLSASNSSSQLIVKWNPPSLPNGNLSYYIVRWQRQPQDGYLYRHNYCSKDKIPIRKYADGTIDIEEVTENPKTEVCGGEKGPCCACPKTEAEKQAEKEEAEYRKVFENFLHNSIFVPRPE
Sequence of Insulin-like growth factor 1 receptor (P08069 741-1367 limits assumed): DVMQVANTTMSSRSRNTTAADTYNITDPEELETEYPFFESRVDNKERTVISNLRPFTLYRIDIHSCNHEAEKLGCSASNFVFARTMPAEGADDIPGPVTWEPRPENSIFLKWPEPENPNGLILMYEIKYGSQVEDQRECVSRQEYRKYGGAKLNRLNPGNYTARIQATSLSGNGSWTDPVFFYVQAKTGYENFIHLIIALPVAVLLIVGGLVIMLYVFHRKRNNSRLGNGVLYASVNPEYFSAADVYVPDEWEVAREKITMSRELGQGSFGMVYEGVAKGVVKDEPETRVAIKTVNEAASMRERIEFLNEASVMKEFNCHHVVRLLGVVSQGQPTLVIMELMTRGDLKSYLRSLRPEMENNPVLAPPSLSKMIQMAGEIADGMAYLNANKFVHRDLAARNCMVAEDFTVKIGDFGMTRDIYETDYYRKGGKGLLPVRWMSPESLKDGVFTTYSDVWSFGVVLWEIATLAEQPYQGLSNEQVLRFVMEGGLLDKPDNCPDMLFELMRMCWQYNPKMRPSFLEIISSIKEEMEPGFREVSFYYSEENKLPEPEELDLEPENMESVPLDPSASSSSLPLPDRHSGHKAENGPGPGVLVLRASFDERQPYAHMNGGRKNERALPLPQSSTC

Sequence of Vascular endothelial growth factor receptor 2 (P35968 whole entry): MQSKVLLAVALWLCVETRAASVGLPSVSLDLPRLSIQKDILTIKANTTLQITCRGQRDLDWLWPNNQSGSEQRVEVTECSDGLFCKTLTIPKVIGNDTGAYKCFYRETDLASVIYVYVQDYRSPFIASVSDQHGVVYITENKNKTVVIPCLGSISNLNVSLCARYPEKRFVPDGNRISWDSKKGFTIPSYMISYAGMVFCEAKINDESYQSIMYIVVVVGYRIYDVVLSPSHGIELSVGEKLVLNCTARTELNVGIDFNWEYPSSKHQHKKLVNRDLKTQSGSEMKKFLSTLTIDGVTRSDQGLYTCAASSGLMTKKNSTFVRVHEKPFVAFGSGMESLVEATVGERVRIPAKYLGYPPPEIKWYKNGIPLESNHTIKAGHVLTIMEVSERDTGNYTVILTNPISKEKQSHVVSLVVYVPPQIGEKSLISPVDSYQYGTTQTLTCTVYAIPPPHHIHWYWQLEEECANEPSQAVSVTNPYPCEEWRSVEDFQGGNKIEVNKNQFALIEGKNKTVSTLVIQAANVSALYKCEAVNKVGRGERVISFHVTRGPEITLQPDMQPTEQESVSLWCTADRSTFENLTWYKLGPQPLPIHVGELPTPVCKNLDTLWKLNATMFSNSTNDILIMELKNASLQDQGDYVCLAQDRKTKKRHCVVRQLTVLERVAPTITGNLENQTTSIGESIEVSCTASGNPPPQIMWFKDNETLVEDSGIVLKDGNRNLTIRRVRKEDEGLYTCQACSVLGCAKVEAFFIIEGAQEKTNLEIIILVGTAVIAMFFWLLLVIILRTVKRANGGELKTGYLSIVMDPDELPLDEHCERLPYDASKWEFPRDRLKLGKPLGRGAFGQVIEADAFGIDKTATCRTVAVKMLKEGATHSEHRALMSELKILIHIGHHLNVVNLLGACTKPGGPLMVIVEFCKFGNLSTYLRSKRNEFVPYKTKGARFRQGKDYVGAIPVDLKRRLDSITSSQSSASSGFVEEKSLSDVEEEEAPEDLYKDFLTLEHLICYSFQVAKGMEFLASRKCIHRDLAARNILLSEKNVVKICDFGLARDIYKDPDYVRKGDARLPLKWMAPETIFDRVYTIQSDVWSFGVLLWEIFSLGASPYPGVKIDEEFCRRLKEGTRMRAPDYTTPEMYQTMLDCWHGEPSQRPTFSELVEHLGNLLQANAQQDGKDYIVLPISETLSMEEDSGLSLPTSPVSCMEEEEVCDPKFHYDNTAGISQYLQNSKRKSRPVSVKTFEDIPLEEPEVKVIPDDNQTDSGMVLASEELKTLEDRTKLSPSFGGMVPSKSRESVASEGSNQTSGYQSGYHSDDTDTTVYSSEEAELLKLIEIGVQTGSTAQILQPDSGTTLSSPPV
Sequence of Epidermal growth factor receptor (P00533 25-1210 T790M limits assumed): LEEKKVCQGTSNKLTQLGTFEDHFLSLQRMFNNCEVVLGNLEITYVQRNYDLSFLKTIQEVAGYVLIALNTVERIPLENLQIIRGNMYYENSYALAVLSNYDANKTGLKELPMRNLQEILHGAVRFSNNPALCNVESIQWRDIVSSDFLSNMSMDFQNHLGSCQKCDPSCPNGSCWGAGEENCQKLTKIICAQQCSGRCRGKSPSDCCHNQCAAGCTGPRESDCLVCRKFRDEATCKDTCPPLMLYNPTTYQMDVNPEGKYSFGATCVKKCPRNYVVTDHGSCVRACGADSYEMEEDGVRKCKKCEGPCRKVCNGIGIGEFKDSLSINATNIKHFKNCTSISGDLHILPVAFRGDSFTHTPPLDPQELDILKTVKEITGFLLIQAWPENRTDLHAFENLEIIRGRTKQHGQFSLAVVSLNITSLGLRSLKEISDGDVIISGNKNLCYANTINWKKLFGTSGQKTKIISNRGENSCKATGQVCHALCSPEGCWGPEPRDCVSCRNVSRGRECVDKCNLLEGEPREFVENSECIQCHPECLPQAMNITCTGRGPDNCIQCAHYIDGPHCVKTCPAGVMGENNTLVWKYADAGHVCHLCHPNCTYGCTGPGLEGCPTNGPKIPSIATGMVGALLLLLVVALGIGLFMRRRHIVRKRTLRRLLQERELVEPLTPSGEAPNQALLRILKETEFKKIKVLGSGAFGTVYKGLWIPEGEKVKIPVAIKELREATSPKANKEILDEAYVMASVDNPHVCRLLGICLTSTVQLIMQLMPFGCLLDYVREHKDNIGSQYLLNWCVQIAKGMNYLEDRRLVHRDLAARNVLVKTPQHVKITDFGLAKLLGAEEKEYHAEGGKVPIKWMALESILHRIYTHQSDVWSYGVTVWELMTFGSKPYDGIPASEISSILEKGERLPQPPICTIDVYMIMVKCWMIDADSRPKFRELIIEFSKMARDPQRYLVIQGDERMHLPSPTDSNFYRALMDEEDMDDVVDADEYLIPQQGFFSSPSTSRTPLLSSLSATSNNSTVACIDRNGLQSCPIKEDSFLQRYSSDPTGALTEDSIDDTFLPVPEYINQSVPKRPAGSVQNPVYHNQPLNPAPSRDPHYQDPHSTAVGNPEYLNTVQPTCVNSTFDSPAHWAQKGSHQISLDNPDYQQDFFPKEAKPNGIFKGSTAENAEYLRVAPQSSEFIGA
Sequence of Receptor-type tyrosine-protein kinase FLT3 (P36888 whole entry): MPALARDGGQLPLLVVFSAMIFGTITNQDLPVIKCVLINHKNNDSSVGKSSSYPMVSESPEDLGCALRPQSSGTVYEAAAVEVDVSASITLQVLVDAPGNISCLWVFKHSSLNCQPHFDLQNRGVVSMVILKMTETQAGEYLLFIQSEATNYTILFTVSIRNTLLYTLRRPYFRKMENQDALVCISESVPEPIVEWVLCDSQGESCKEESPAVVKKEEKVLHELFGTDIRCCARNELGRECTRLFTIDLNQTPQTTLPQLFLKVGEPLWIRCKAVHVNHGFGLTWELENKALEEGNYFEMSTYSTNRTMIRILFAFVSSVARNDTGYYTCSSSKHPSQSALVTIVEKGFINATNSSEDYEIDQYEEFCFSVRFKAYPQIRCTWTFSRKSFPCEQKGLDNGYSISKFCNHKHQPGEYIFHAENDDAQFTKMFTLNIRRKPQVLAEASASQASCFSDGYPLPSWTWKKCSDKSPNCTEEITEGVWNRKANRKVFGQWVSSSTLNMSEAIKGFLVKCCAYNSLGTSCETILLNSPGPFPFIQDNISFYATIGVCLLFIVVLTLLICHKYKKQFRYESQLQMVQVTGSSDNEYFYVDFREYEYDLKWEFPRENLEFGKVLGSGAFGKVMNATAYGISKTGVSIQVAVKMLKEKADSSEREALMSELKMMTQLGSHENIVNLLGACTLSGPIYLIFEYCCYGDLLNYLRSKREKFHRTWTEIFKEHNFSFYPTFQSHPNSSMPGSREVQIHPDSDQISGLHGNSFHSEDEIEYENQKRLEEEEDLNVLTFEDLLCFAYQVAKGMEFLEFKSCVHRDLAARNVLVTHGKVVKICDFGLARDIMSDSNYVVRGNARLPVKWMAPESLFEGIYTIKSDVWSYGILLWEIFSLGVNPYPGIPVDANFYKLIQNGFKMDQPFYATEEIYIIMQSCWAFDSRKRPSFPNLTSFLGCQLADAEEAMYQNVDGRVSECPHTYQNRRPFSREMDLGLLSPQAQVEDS

IC50 [1]: > 10 µM | bioavailability [2]: 4.6% | IC50 [4]: > 10 µM | IC50 [5]: > 10 µM | IC50 [6]: > 10 µM | Activity [7]: inactive | IC50 (MDA-MB-468 [8]): 0.04 µM | GI50 (K562): 0.0562 µM | GI50 (COLO 205): 0.0354 µM | bioavailability [12]: 22.7% | IC50 (Aurora kinase A): > 10 µM | IC50 (HeLa [16]): 0.0427 µM | inhibition [17]: Active | Activity [18]: Active | IC50 [19]: > 10 µM | IC50 [20]: > 10 µM
Structure (SMILES): COc1ccc(Oc2cc(C)c(-c3csc(NC(=O)c4ccnc(F)c4)n3)c(C)c2)cc1
Activity (MDA-MB-468 [3]): 29.1% | GI50 [9]: > 9 µM | T/C (MDA-MB-231 [10]): 57% | Activity (HeLa [11]): Active | Activity (MDA-MB-468 [13]): 20% | Activity (MDA-MB-468 [14]): 21.8% | T/C (MDA-MB-231 [15]): 32%
